In the library only some 3.4% were active in any assay of this set; here they are far more common.
TAAR1 ag – agonists of human TAAR1; hit rate 0.99% among 360,000; activation, % at 3 µM; AID 624467; CHO RD-HGA16 TAAR1, Fluo-8 calcium fluorescence; vehicle wells 0%, saturating PEA agonist 100%; Q96RJ0;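 active means activation above the mean activation of all test compounds in the run plus 3 SD, cut at about 38% in these data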
Target sequence (Q96RJ0 whole entry, looked up): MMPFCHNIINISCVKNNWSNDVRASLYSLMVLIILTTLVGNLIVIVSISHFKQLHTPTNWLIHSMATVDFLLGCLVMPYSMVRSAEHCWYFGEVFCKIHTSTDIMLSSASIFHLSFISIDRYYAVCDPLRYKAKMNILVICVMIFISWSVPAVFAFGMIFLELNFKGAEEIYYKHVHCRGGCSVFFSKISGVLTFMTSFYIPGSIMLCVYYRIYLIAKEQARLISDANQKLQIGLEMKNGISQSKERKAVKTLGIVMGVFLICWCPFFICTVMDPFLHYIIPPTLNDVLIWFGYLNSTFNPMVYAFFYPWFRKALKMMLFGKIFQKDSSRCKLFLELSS
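Benchmarks: low control DMSO, high control PEA (EC100); System: CHO RD-HGA16 cells carrying human TAAR1 plus Gα16; Detection: Fluo-8 fluorescence, 5 s baseline then 140 s kinetic read; Schedule: 17-24 h plating, Fluo-8 75 min 37 °C, 30 min RT; Read-out basis: % activation from peak over basal fluorescence ratio, DMSO-to-PEA scaled.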
M1 PAM – human CHRM1 positive allosteric modulation | activation, % at 3 µM | CHO-K1 hM1, Fluo-8 calcium fluorescence, ACh EC20; 0% = ACh EC20, 100% = maximal ACh | AID 588819 | hit rate 0.088% among 360,000; in the data active means activation above about 19%, passing the limit was not always enough
CHRM1 agonist – agonists of human M1 muscarinic receptor; P11229; CHO-K1 hM1, Fluo-8 calcium fluorescence, agonist mode; 0% DMSO, 100% acetylcholine EC100; activation, % at 3 µM; hit rate 0.33% among 360,000; AID 588814;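 active means activation above the run's mean compound activation plus 3 SD, cut at about 16% in these data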;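 further: peak over basal fluorescence ratio within a 140 s kinetic read after compound addition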
TAAR1 antag – antagonists of human TAAR1; Q96RJ0; inhibition, % at 3 µM; CHO RD-HGA16 TAAR1, Fluo-8 calcium fluorescence, antagonist; AID 624466; hit rate 1.5% among 360,000;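 active means inhibition above a per-plate cutoff, the mean inhibition of test compounds on that plate plus 3 SD, cut at about 49% in these data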
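Test system: CHO RD-HGA16 cells bearing hTAAR1 | Reagent: β-PEA, EC80 | Compound dosing: 3 µM, single point | Schedule: Dye loading 75 min at 37 °C, then 30 min room temperature | Signal: Calcium fluorescence with Fluo-8 | Evaluation: Percent inhibition of PEA-evoked calcium signal, max/basal emission ratio | Control set: DMSO-only wells and EC80 β-PEA-stimulated wells | Repeats: Singlicate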
CHRM1 antagonist – blocks human M1 muscarinic receptor. P11229. CHO-K1 hM1, Fluo-8 calcium fluorescence, ACh EC80 antagonist. inhibition, % at 3 µM. hit rate 1.3% among 360,000. AID 588852;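 active means percent inhibition above its own plate's cutoff, namely the mean of that plate's compound wells plus 3 SD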;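 further: peak over basal fluorescence ratio during 140 s after agonist addition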
Of the large screens only hits and unclear results are named; the others gave an inactive call.

COc1cccc(CN2CCC2(C)C(=O)Nc2cnc3ccccc3c2)c1F (stereo unspecified)	TAAR1 antag 53
CC1(C(=O)NCc2ccc(Cl)c(Cl)c2)Oc2cccnc2NC1=O (stereo unspecified)	TAAR1 ag 53.2
CCOc1ccc(NS(=O)(=O)c2ccc(C(=O)N3CCN(c4ncccn4)CC3)cc2)cc1	none
O=C(Nc1ccccc1Cl)c1ccccc1CC(O)(c1ccccc1)c1ccccc1	TAAR1 antag 54
CCCCN1C(=O)C(CC(=O)NCCc2ccccn2)CC(C(=O)N(C(C)C)C(C)C)=C1C (stereo unspecified)	TAAR1 ag 42
CN1/C(=C/C2CC(=O)N(c3cccc4ccccc34)C2=O)C(C)(C)c2ccccc21 (stereo unspecified)	TAAR1 antag 50
Cc1c(C(=O)NCc2cccc(C(F)(F)F)c2)sc(=O)n1Cc1ccccc1F	none
CN(C)c1ccc(CC(=O)N2CCCC(c3cc(C(=O)Nc4ccc(C(C)(C)C)cc4)no3)C2)cc1 (stereo unspecified)	TAAR1 antag 55, CHRM1 antagonist 29
Nc1[nH]c(C(=O)c2ccc(Br)cc2)c(-c2ccc3ccccc3c2)c1C(=O)NCCc1c[nH]c2ccccc12	none (no result: M1 PAM, CHRM1 agonist, CHRM1 antagonist)
COC(=O)c1cnc(Nc2nc(C(N)Cc3ccc(Cl)cc3)cs2)nc1C(F)(F)F (stereo unspecified)	none
CC(C)C[C@H](NC(=O)c1[nH]cnc1C(=O)Nc1ccc(CNC(=O)OC(C)(C)C)cc1)C(=O)OCc1ccccc1	TAAR1 antag 53
CCN1CCN(c2ccc(NC(=O)c3cc4ccccc4cc3OC)cc2C)CC1	CHRM1 antagonist 99
O=P(CCCCCCCCCP(=O)(c1ccccc1)c1ccccc1)(c1ccccc1)c1ccccc1	TAAR1 antag 90, CHRM1 antagonist 32
COc1cc(Cl)cc2c1Sc1ccccc1/C2=C/CCN(C)C	CHRM1 antagonist 68 (no result: TAAR1 ag, TAAR1 antag)
CCC12CC1(C(=O)OC)C(=O)N1CCc3c([nH]c4ccccc34)C12 (stereo unspecified)	none (no result: TAAR1 ag, TAAR1 antag)
O=C(O)CCC(=O)Nc1cccc(-c2nnc(-c3ccccc3)o2)c1	none
CC(=O)NC1CCCc2c1cnn2-c1ccc(C(C)(C)C)cc1 (stereo unspecified)	none
O=C(COC(=O)c1ccc(O)cc1)NCC1COc2ccccc2O1 (stereo unspecified)	none
CCC1(CC)C(=O)NC(=O)NC1=S	none
CCc1ccc2c(c1)Sc1ccccc1CC2N1CCN(C)CC1 (stereo unspecified)	TAAR1 ag 43, CHRM1 antagonist 53
N#Cc1ccccc1S(=O)(=O)N1CCN(S(=O)(=O)c2ccc(Br)c(C(=O)O)c2)CC1	none
CCO[C@H]1OC(C(=O)Nc2ccccc2)=C[C@@H](c2coc3ccccc3c2=O)[C@@H]1CCCO	none
Nc1nc(Nc2ccccc2F)sc1C(=O)c1ccccc1	TAAR1 ag 47.5, CHRM1 agonist 17.4
CN1C(=O)/C(=C/c2ccccc2OCc2cccc(F)c2)N(C)C1=S	CHRM1 antagonist 100
CC(=O)c1ccc(N2CCN(c3ccccc3O)CC2)c([N+](=O)[O-])c1	TAAR1 antag 51, CHRM1 antagonist 37
COc1ccc(NS(=O)(=O)c2ccc(C(=O)NCC3(N4CCOCC4)CCCCC3)cc2)cc1	TAAR1 ag 57
Cc1cc(NC(=O)CN2C(=O)NC(C)(c3ccccc3Cl)C2=O)no1 (stereo unspecified)	none
CCN(CC)CCC#CC1(O)c2ccccc2-c2ccccc21	CHRM1 antagonist 99
O=C(CCN1C(=O)NC2(CCCC2)C1=O)Nc1ccc(Sc2ccc(Br)cc2)cc1	none
C[C@H](NC(=O)[C@@H]1CCCN1C(=O)[C@@H]1CCCN1C(=O)OC(C)(C)C)c1ccccc1	none (no result: M1 PAM, CHRM1 agonist, CHRM1 antagonist)
COc1ccc(CC(N)c2csc(NC(=O)C(c3ccccc3)c3ccccc3)n2)cc1 (stereo unspecified)	TAAR1 ag 47.4
COc1cccc(CNc2nc3cc(-c4ccccc4C)sc3c(=O)n2C)c1OC	none
Cc1cc(C(=O)N/N=C/c2ccc(OC(=O)c3ccccc3Br)cc2)n[nH]1	TAAR1 antag 54
COc1cccc(N=Nc2ccc3cccnc3c2O)c1	CHRM1 agonist 30, TAAR1 antag 74, CHRM1 antagonist 31
COc1ccc(CN2C(=O)/C(=C/c3ccncc3)SC2=S)cc1	M1 PAM 24
CCOc1cccc(C(=O)NC(=S)Nc2ccc(N3CCN(CC)CC3)cc2)c1	CHRM1 antagonist 81
Cc1nc([N+](=O)[O-])cn1CC(Cl)Cn1cc([N+](=O)[O-])nc1C	none (no result: M1 PAM, CHRM1 agonist, CHRM1 antagonist)
O=C(c1cc(-c2ccccc2O)on1)N1CCc2ccccc2C1	none
COc1ccc(C(C(=O)Nc2ccc(F)cc2)N2CCN(c3cccc(C(F)(F)F)n3)CC2)cc1 (stereo unspecified)	none (no result: M1 PAM, CHRM1 agonist, CHRM1 antagonist)
COc1ccc(-c2cc(C(=O)N3CCN(c4ccccc4F)CC3)c3ccccc3n2)c(OC)c1	CHRM1 antagonist 29
CSC1=C(C#N)C(c2ccccc2Cl)C(C(=O)c2cccs2)C(O)(C(F)(F)F)N1 (stereo unspecified)	TAAR1 antag 50.9
Fc1cccc(Cc2c(-c3ccc(Cl)cc3)nc3ccc(Br)cn23)c1	none
Cc1nc2ccc(NC(=O)c3cccc(S(=O)(=O)N(C)c4ccccc4)c3)cc2s1	none (no result: TAAR1 ag, TAAR1 antag)
CC1=C(C(=O)N(C)C)CC(CC(=O)NCCc2ccccn2)C(=O)N1Cc1ccccc1 (stereo unspecified)	none
CCCOc1cccc(C(=O)NC(=S)Nc2ccc(N3CCN(C)CC3)cc2)c1	CHRM1 antagonist 58
C1=C(c2ccc(-c3ccccc3)cc2)Nc2ncnn2C1c1ccco1 (stereo unspecified)	CHRM1 agonist 120, CHRM1 antagonist 45
OC1(C#CCN2CCCC2)c2ccccc2-c2ccccc21	CHRM1 antagonist 85
CC1CCC(C(C)C)C(OCC(O)CN2CCOCC2)C1 (stereo unspecified)	none
O=[N+]([O-])c1cccc(COc2ccc(CN3CCCC3)cc2)c1	CHRM1 antagonist 59
CN1CCN(c2ccc(NC(=O)Cc3ccccc3)cc2)CC1	none
Cc1nn(Cc2ccc(Cl)c(Cl)c2)c(C)c1NC(=O)c1noc2c1CCCCC2	M1 PAM 27.3
O=C(CSc1ncccc1C(=O)O)NCCC1=CCCCC1	TAAR1 ag 96, TAAR1 antag 77
COc1cccc(CNC(=O)c2cc3c(C)nc4ccccc4c3o2)c1	none
Cc1ccc(S(=O)(=O)N(C)C)cc1NC(=O)COC(=O)CSc1ccccc1	none
Nc1nc2c(ncn2[C@@H]2O[C@H](C(=O)NCC(F)(F)F)[C@@H](O)[C@H]2O)c(=O)[nH]1	none (no result: M1 PAM, CHRM1 agonist, CHRM1 antagonist)
COC(=O)C1=C(C)N(Cc2ccccc2)C(=S)NC1c1cccc(Br)c1 (stereo unspecified)	none (no result: M1 PAM, CHRM1 agonist, CHRM1 antagonist)
COC(=O)[C@@H]1[C@@H](C#N)C2(c3ccccc3-c3ccccc32)N(c2ccc(Cl)cc2)N1C#N	TAAR1 antag 50
COc1ccc(OC)c(S(=O)(=O)N(C)CC(=O)N2CCc3ccccc3C2)c1	TAAR1 ag 45
CCOC(=O)[C@]12CCCC=C1N(CCc1ccc(OC)c(OC)c1)C(=O)[C@H](CC(=O)N1CCSCC1)C2	none (no result: M1 PAM, CHRM1 agonist, CHRM1 antagonist)

Screens: PubChem BioAssay, The Scripps Research Institute Molecular Screening Center
